From PMC5575737 (Bioorganic & medicinal chemistry letters, 2017)

How the values were obtained:
H460 cells [1] = experiment: JC-1 mitochondrial membrane potential assay; assay type: cell-based
[2] = Solubility in water, water/DMSO and 2-HPβCD solutions; assay type: physicochemical; conditions: for behaviour on addition of water to the DMSO solution: final 1% DMSO in water
[3] = system: four NSCLC lines (NCI-H460, NCI-H1975, A549, HCC827); experiment: MTT cell viability assay, all four lines; assay type: cell-based; conditions: 72 h, read-out: IC50 values, range over four NSCLC lines
Outline: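 Cells were exposed for 72 h, then viability was read by MTT. Test compound was dissolved in DMSO and diluted with water to 1% DMSO, giving at most 0.032% DMSO final in medium. A parallel run used stock in 10% (w/v) 2-HPβCD (≤0.008% final), with 0.008% 2-HPβCD vehicle controls. Cisplatin was dissolved in water. IC50 was the concentration giving 50% loss of viability versus control cells.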

nine NSCLC lines = experiment: NCI-60 one-dose assay, average; assay type: cell-based, human; conditions: average over the NSCLC lines tested; single dose 10 μM
Outline: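 The NCI DTP ran the NCI-60 one-dose screen. Cells were plated at densities matched to doubling rate and incubated overnight, then exposed to 10 μM test compound for […]. Growth percentage came from protein density at the end versus the start of exposure. Values were averaged across the nine NSCLC lines.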

C57BL/6 mice = experiment: Preliminary in vivo toxicity study
DNA = DNA interaction: viscosity and fluorescent intercalator displacement assays; assay type: binding
H460 cells [4] = experiment: Annexin V apoptosis assay; assay type: cell-based
Outline: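 H460 cells in 6-well plates were treated with the test compound in 10% (w/v) 2-HPβCD aqueous solution or in DMSO. Controls were 2-HPβCD vehicle and cisplatin. Cells were stained with Annexin V-FITC plus propidium iodide and imaged by fluorescence microscopy (20× objective) at 12, 14, 17 and 20 h. Read-outs were green versus green+red fluorescence and membrane blebbing.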

NCI-H522 = experiment: NCI-60 five-dose assay; assay type: cell-based, human
Outline: (§1)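 The NCI DTP ran the NCI-60 five-dose screen. Cells were exposed to the test compound at 10 nM, 100 nM, 1 μM, 10 μM and 100 μM. Read-outs were growth inhibition by 50% (GI50), total growth inhibition (TGI) and 50% lethal concentration (LC50), each relative to control cells.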

HOP-92 = experiment: NCI-60 five-dose assay; assay type: cell-based, human
Outline: as §1

A549/ATCC = experiment: NCI-60 five-dose assay; assay type: cell-based, human
Outline: as §1

EKVZ = experiment: NCI-60 five-dose assay; assay type: cell-based, human
Outline: as §1

NCI-H460 = experiment: NCI-60 five-dose assay; assay type: cell-based, human
Outline: as §1

NCI-H226 = experiment: NCI-60 five-dose assay; assay type: cell-based, human
Outline: as §1

HOP-62 = experiment: NCI-60 five-dose assay; assay type: cell-based, human
Outline: as §1

H460 cells [5] = conditions: cited from earlier work

For N#CC(C#N)=NNc1cccc(Cl)c1 [CCCP, carbonylcyanide m-chlorophenylhydrazone, reference compound], the “mitochondrial potential versus media control cells” value (H460 cells [1]; positive control) was “mitochondria potential was decreased”.
In the case of Cc1n(Cc2ccc3ccccc3c2)cc[n+]1Cc1ccc2ccccc2c1.[Br-] [Compound 1], the “behaviour on addition of water to the DMSO solution” value (“behaviour on addition of water” for short) [2] is reported as “slight precipitation”, the IC50 [3] is reported as 660 to 3500 nM and the “Growth % Average” value (nine NSCLC lines) is reported as 21.19%.
For CCc1n(Cc2ccc3ccccc3c2)cc[n+]1Cc1ccc2ccccc2c1.[Br-] [Compound 2], the “behaviour on addition of water” value [2] was “remained soluble”, the IC50 [3] was 660 to 3500 nM and the “clinical observation the day after the second injection” value (C57BL/6 mice; 15 mg/kg IP on day fourteen, two surviving mice) was “both animals were sacrificed due to lethargic movement”. The “body weight after first injection” value (C57BL/6 mice; 20 mg/kg IP) was “sharp decrease in weight”, the mortality (C57BL/6 mice; 20 mg/kg IP on day zero in 20% 2-HPβCD, day two) was “one mouse from the experimental group was found deceased” and the overall toxicity (C57BL/6 mice; 20 mg/kg then 15 mg/kg IP) was “quite toxic at the doses administered”. For the same molecule, the average weight loss (C57BL/6 mice; after second injection, 15 mg/kg IP on day fourteen) was “around 6%”, the “red fluorescence (J-aggregates, intact MMP)” value (“red fluorescence” for short) (H460 cells [1]; 20 μM, 1 hour versus 15 minutes) was “apparent decrease in intensity” and the “red fluorescence” value (H460 cells [1]; 40 μM, 30 minutes) was “minimal red fluorescence”. For the same molecule, the “red fluorescence” value (H460 cells [1]; 40 μM, 1 hour and 2.5 hours) was “minimal red fluorescence”, the “interaction with DNA” value (DNA) was “little to no interaction with DNA” and the “Growth % Average” value (nine NSCLC lines) was 4.18%. The “time at which strong green fluorescence (Annexin V-FITC) was observed” value (H460 cells [4]; 40 μM, water/DMSO solution) was 1 h, the “time of treatment at which blebbing occurs” value (H460 cells [4]; 2-HPβCD vehicle) was 14 h and the “mode of cell death” value (H460 cells [4]; DMSO or 2-HPβCD vehicle, two independent trials) was “causes apoptosis”. For the same molecule, the “time of treatment at which blebbing occurs” value (H460 cells [4]; DMSO vehicle) was 3 h.
In the case of CCCc1n(Cc2ccc3ccccc3c2)cc[n+]1Cc1ccc2ccccc2c1.[Br-] [Compound 3], the “behaviour on addition of water” value [2] is reported as “remained soluble”, the IC50 [3] is reported as 660 to 3500 nM and the “Growth % Average” value (nine NSCLC lines) is reported as 2.33%.
CCCCc1n(Cc2ccc3ccccc3c2)cc[n+]1Cc1ccc2ccccc2c1.[Br-] [Compound 4] gave a TGI (NCI-H522) of 1890 nM, a GI50 (NCI-H522; Homo sapiens) of 491 nM and a TGI (HOP-92) of 2350 nM. The GI50 (HOP-92; Homo sapiens) was 844 nM, the “behaviour on addition of water” value [2] was “slight precipitation” and the TGI (A549/ATCC; A549/ATCC) was 3240 nM. For the same molecule, the GI50 (A549/ATCC; Homo sapiens, A549) was 1670 nM, the TGI (EKVZ; EKVZ) was 3470 nM and the GI50 (EKVZ; Homo sapiens) was 1350 nM. For the same molecule, the IC50 [3] was 660 to 3500 nM, the TGI (NCI-H460) was 2820 nM and the GI50 (NCI-H460; Homo sapiens) was 1250 nM. It also gave a TGI (NCI-H226) of 2930 nM, a GI50 (NCI-H226; Homo sapiens) of 1350 nM and a TGI (HOP-62) of 2750 nM. The GI50 (HOP-62; Homo sapiens) was 1290 nM and the “Growth % Average” value (nine NSCLC lines) was −1.36%.
In the case of CC(C)c1n(Cc2ccc3ccccc3c2)cc[n+]1Cc1ccc2ccccc2c1.[Br-] [Compound 5], the “solubility in 2-HPβCD solution” value ([2]; 10% 2-HPβCD by weight in water) is reported as “mostly soluble”, the “behaviour on addition of water” value [2] is reported as “remained soluble” and the IC50 [3] is reported as 660 to 3500 nM.
For Clc1c(Cl)[n+](Cc2ccc3ccccc3c2)cn1Cc1ccc2ccccc2c1.[Br-] [IS23, 4,5-dichloro-1,3-bis(naphthalen-2-ylmethyl)imidazolium bromide], the “time of morphological changes (cell shrinkage, rounding, detachment)” value (H460 cells [5]) is given as “within the first hour”.
